Assay results taken from ChEMBL document CHEMBL1135653, “Novel apoptosis-inducing trans-platinum piperidine derivatives: synthesis and biological characterization” (J Med Chem, 2002).
pIC50: −log10 of the molar value. Values joined by “and” are separate entries in the source; they are usually repeats but may differ in a detail not shown here. Equal values may be shown once.

Experiments:
[1] = In vitro growth inhibition against C-26 cells incubated for 72 hr using cytotoxicity assay; format: functional, cell-based, Mus musculus
Procedure, shortened: (§1)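 Methylene blue staining assay. Exponentially growing cells plated, incubated 24 h, then drugs added at various concentrations (saline for controls), four wells per variant. Drug exposure 4, 24 or 72 h, then washed and grown in fresh medium to 72 h total. Cells fixed in 2.5% glutaraldehyde, stained with 1% MB in 0.1 M borate pH 8.5, dye extracted with 0.1 N HCl at 37 °C, OD read at 620 nm. IC50 given as mean ± SD from at least two experiments.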

[2] = system: OV-1063; assay: In vitro growth inhibition against OV-1063 cells incubated for 72 hr using cytotoxicity assay; format: functional, cell-based, Homo sapiens; procedure, shortened: as §1
[3] = In vitro growth inhibition against C-26 cells incubated for 4 hr using cytotoxicity assay; format: functional, cell-based, Mus musculus; procedure, shortened: as §1
[4] = system: OV-1063; assay: In vitro growth inhibition against OV-1063 cells incubated for 24 hr using cytotoxicity assay; format: functional, cell-based, Homo sapiens; procedure, shortened: as §1
[5] = In vitro growth inhibition against C-26 cells incubated for 24 hr using cytotoxicity assay; format: functional, cell-based, Mus musculus; procedure, shortened: as §1
[6] = system: OV-1063; assay: In vitro growth inhibition against OV-1063 cells incubated for 4 hr using cytotoxicity assay; format: functional, cell-based, Homo sapiens; procedure, shortened: as §1
[7] = Solubility was determined in DDW(double distilled water) at 37 degrees Centigrade; format: physicochemical; conditions: buffer

Row | Substance | Solubility [7] [µg/mL] | pIC50 [1] | pIC50 [2] | pIC50 [3] | pIC50 [4] | pIC50 [5] | pIC50 [6]
1 | cis-[ptcl2(NH3)(4-pic)] | – | 4.96 and 5.43 | 4.85 and 5.40 | 4.92 and 5.29 | 4.80 and 5.29 | 4.96 and 5.33 | 4.74 and 5.22
2 | TRANSPLATIN | 240 | 4.39 | 4.28 | 4.19 | 4.14 | 4.34 | 4.09
3 | trans-[ptcl2(4-pic)(pip)] | 30 | 5.76 | 5.35 | 5.35 | 5.22 | 5.60 | 5.19

Continued, in another order:

Row | Solubility [7] [µg/mL] | Substance | pIC50 [1] | pIC50 [2] | pIC50 [3] | pIC50 [4] | pIC50 [5] | pIC50 [6]
4 | 7500 | trans-[ptcl2(4-pic)(pz)] HCl | 5.46 | 5.29 | 5.26 | 5.22 | 5.35 | 5.13
5 | 2100 | CISPLATIN | 6.70 | 6.30 | 5.82 | 6.15 | 6.22 | 5.70
